# Results: ChEMBL document CHEMBL4376883, “Discovery and Optimization of Small Molecules Targeting the Protein-Protein Interaction of Heat Shock Protein 90 (Hsp90) and Cell Division Cycle 37 as Orally Active Inhibitors for the Treatment of Colorectal Cancer” (J Med Chem, 2020)
# Experiments:
# [1] = target: Heat shock protein HSP 90-beta/Hsp90 co-chaperone Cdc37 (Homo sapiens) (UniProt P08238+Q16543); test: Inhibition of His-tagged HSP90/GST-tagged Cdc37 (unknown origin) protein-protein interaction at 100 uM measured after 1 hr by HTRF assay relative to control; format: protein-complex assay
# Method in brief: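 His-Hsp90 and GST-Cdc37 were premixed at a final 80 nM in PBS with 200 mM KF, pH 7.4. Compound was added and the mix incubated 1 h at 37 °C, then read by HTRF. Inhibition rate was taken at 100 μM compound.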
# Heat shock protein HSP90 [2] = target: T1, Heat shock protein HSP90 (Homo sapiens, UniProt P07900+P08238); test: Inhibition of recombinant full-length HSP90 ATPase activity N-terminal domain (9 to 236 residues) (unknown origin) expressed in Escherichia coli BL21 (DE3) measured after 1 hr by ADP hunter plus assay
# Heat shock protein HSP90 [3] = target: T1, Heat shock protein HSP90; test: Binding affinity to recombinant […] HSP90 N-terminal domain (9 to 236 residues) (unknown origin) expressed in Escherichia coli BL21 (DE3) assessed as change in melting temperature by SYPRO dye based thermal shift assay
# Method in brief: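 Hsp90 N-terminal domain (10 µM) mixed with compound at 200, 100, 50 or 10 µM in 1× PBS, pH 8.0, with 6× SYPRO Orange. Heated from room temperature to 99 °C at 1 °C/min; fluorescence read at 492 nm excitation and 610 nm emission.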
# [4] = Permeability of the compound at pH 7.4 by PAMPA; format: ADME; settings: read-out: permeability
# Method in brief: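 Permeability coefficient (Pe) was measured at pH 7.4 by double-sink PAMPA.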
# Heat shock protein HSP90 [5] = target: T1, Heat shock protein HSP90; test: Binding affinity to recombinant […] biotinylated-HSP90 N-terminal domain (9 to 236 residues) (unknown origin) expressed in Escherichia coli BL21 (DE3) by biolayer interferometry
# Method in brief: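 Biotinylated Hsp90 (100 µg/mL) loaded onto streptavidin sensors prewetted 10 min in PBS with 0.05% BSA and 0.01% Tween 20. Analyte binding measured at 28 °C. Double reference subtraction applied; data fitted to a 1:1 model with K_D = K_off/K_on.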
# A549 = test: Antiproliferative activity against human A549 cells measured after 72 hrs by CCK8 assay; format: functional, cell-based; settings: A549, 72 h
# Method in brief: (§1)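 Cells grown in RPMI 1640 with 10% FBS at 37 °C, 5% CO2; STR-authenticated and mycoplasma-checked. Seeded at 3000-5000 cells/well and left 24 h. Serial compound dilutions added for 72 h, with matched DMSO as control. Viability read by CCK8 kit using the standard protocol. IC50 values derived from at least three parallel experiments.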
# L02 = test: Cytotoxicity against human L02 cells measured after 72 hrs by CCK8 assay; format: functional, cell-based; settings: L02, 72 h; method in brief: as §1
# Heat shock protein HSP90 [6] = target: T1, Heat shock protein HSP90; test: Binding affinity to recombinant […] HSP90 N-terminal domain (9 to 236 residues) (unknown origin) expressed in Escherichia coli BL21 (DE3) by isothermal calorimetric method
# Method in brief: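 ITC: 50 µM Hsp90 in the cell and 300 µM compound in the syringe, both in 20 mM Tris-HCl, 150 mM NaCl, pH 7.4. Nineteen injections at 180 s intervals with stirring at 1000 rpm.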
# HCT-116 = test: Antiproliferative activity against human HCT116 cells measured after 72 hrs by CCK8 assay; format: functional, cell-based; settings: HCT-116, 72 h; method in brief: as §1
# [7] = Half life in human liver microsomes at 10 uM preincubated for 5 mins followed by NADPH addition by LC-MS/MS analysis; format: ADME, Microsome
# Method in brief: (§2)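 Compound at 10 µM preincubated 5 min at 37 °C with human or mouse liver microsomes (0.5 mg/mL) in 100 mM phosphate, pH 7.4. Reaction started with 1 mM NADPH, stopped with cold acetonitrile, centrifuged and analysed by LC-MS/MS.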
# [8] = Half life in mouse liver microsomes at 10 uM preincubated for 5 mins followed by NADPH addition by LC-MS/MS analysis; format: ADME, Microsome; method in brief: as §2
# [9] = Stability of the compound in human plasma assessed as parent compound remaining at 1 uM measured after 10 mins by LC-MS/MS analysis; format: ADME, cell-free; settings: read-out: Stability
# Method in brief: (§3)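 Compound diluted from 10 mM DMSO stock to 1 μM in mouse or human plasma and held at 37 °C in a water bath. Reactions were stopped with acetonitrile at 0, 10, 30, 60 and 90 min. Parent compound was quantified by LC-MS/MS as % remaining.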
# [10] = Stability of the compound in human plasma assessed as parent compound remaining at 1 uM measured immediately by LC-MS/MS analysis; format: ADME, cell-free; settings: read-out: Stability; method in brief: as §3
# [11] = Clearance in human liver microsomes at 10 uM preincubated for 5 mins followed by NADPH addition by LC-MS/MS analysis; format: ADME, Microsome; settings: read-out: CLH; method in brief: as §2
# [12] = Stability of the compound in human plasma assessed as parent compound remaining at 1 uM measured after 30 mins by LC-MS/MS analysis; format: ADME, cell-free; settings: read-out: Stability; method in brief: as §3
# [13] = Stability of the compound in mouse plasma assessed as parent compound remaining at 1 uM measured after 10 mins by LC-MS/MS analysis; format: ADME, cell-free; settings: read-out: Stability; method in brief: as §3
# [14] = Stability of the compound in mouse plasma assessed as parent compound remaining at 1 uM measured after 30 mins by LC-MS/MS analysis; format: ADME, cell-free; settings: read-out: Stability; method in brief: as §3
# [15] = Stability of the compound in mouse plasma assessed as parent compound remaining at 1 uM measured after 60 mins by LC-MS/MS analysis; format: ADME, cell-free; settings: read-out: Stability; method in brief: as §3
# [16] = Stability of the compound in human plasma assessed as parent compound remaining at 1 uM measured after 90 mins by LC-MS/MS analysis; format: ADME, cell-free; settings: read-out: Stability; method in brief: as §3
# [17] = Distribution coefficient, log D of the compound at pH 7.4 by potentiometric titration method; format: physicochemical; settings: octanol/water
# Method in brief: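 log D at pH 7.4 measured by potentiometric titration on a Gemini Profiler.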
# [18] = Stability of the compound in mouse plasma assessed as parent compound remaining at 1 uM measured immediately by LC-MS/MS analysis; format: ADME, cell-free; settings: read-out: Stability; method in brief: as §3
# [19] = Clearance in mouse liver microsomes at 10 uM preincubated for 5 mins followed by NADPH addition by LC-MS/MS analysis; format: ADME, Microsome; settings: read-out: CLH; method in brief: as §2
# [20] = Stability of the compound in mouse plasma assessed as parent compound remaining at 1 uM measured after 90 mins by LC-MS/MS analysis; format: ADME, cell-free; settings: read-out: Stability; method in brief: as §3
# [21] = Stability of the compound in human plasma assessed as parent compound remaining at 1 uM measured after 60 mins by LC-MS/MS analysis; format: ADME, cell-free; settings: read-out: Stability; method in brief: as §3
structure (smiles),measurement,setting,value
Cc1cc(C)c(S(=O)(=O)N(CC(=O)O)c2ccc(Nc3ccnc(NC4CC4)n3)cc2)c(C)c1,inhibition,[1],< 50%
CCC(CC)Nc1nccc(Nc2ccc(N(CC(=O)OC)S(=O)(=O)c3c(C)cc(C)cc3C)cc2)n1,inhibition,[1],< 50%
CC(C)(C)c1ccc(S(=O)(=O)Nc2ccc(Nc3ccnc(N4CCCC4)n3)cc2)cc1,inhibition,[1],< 20%
Cc1cc(C)c(S(=O)(=O)N(Cc2nnn[nH]2)c2ccc(Nc3ccnc(N4CCNCC4)n3)cc2)c(C)c1,IC50,Heat shock protein HSP90 [2],> 100 µM
same,ΔTm,Heat shock protein HSP90 [3],1.36 °C
same,Papp,[4],55.4 ×10⁻⁶ cm/s
same,Kd,Heat shock protein HSP90 [5],5.5 µM
same,IC50,A549,37.9 µM
same,IC50,L02,> 50 µM
same,inhibition,[1],98.6%
same,Kd,Heat shock protein HSP90 [6],2.4 µM
same,IC50,HCT-116,5.42 µM
COC(=O)CN(c1ccc(Nc2ccnc(NC3CC3)n2)cc1)S(=O)(=O)c1c(C)cc(C)cc1C,inhibition,[1],< 50%
Cc1cc(C)c(S(=O)(=O)N(Cc2ccc(Cl)cc2)c2ccc(Nc3ccnc(N4CCCC4)n3)cc2)c(C)c1,inhibition,[1],< 50%
Cc1cc(C)c(S(=O)(=O)N(CC(=O)O)c2ccc(Nc3ccnc(N4CCCCC4)n3)cc2)c(C)c1,inhibition,[1],86.2%
CCNc1nccc(Nc2ccc(N(CC(=O)O)S(=O)(=O)c3c(C)cc(C)cc3C)cc2)n1,inhibition,[1],< 50%
COC(=O)CN(c1ccc(Nc2ccnc(N3CCN(C)CC3)n2)cc1)S(=O)(=O)c1c(C)cc(C)cc1C,inhibition,[1],70.1%
Cc1cc(C)c(S(=O)(=O)N(CC(=O)O)c2ccc(Nc3ccnc(N4CCCCCC4)n3)cc2)c(C)c1,inhibition,[1],< 50%
CCC(CC)Nc1nccc(Nc2ccc(N(CC(=O)O)S(=O)(=O)c3c(C)cc(C)cc3C)cc2)n1,inhibition,[1],< 50%
CCNc1nccc(Nc2ccc(N(CC(=O)OC)S(=O)(=O)c3c(C)cc(C)cc3C)cc2)n1,inhibition,[1],< 50%
Cc1cc(C)c(S(=O)(=O)N(CC(=O)O)c2ccc(Nc3ccnc(N4CCCC4)n3)cc2)c(C)c1,half-life at 10 µM,[7],30.4 min
same,half-life at 10 µM,[8],16.8 min
same,IC50,Heat shock protein HSP90 [2],> 100 µM
same,"remaining at 10 min, 1 µM",[9],101%
same,"remaining at 0 min, 1 µM",[10],100%
same,microsomal CLint at 10 µM,[11],32.6 µL/min/mg
same,"remaining at 0.5 h, 1 µM",[12],92%
same,"remaining at 10 min, 1 µM",[13],100%
same,Papp,[4],70.4 ×10⁻⁶ cm/s
same,Kd,Heat shock protein HSP90 [5],7.41 µM
same,"remaining at 0.5 h, 1 µM",[14],86%
same,"remaining at 1 h, 1 µM",[15],71%
same,IC50,A549,55.7 µM
same,IC50,L02,> 50 µM
same,"remaining at 1.5 h, 1 µM",[16],62%
same,logD,[17],1.67
same,Kd,Heat shock protein HSP90 [6],7.81 µM
same,"remaining at 0 min, 1 µM",[18],100%
same,microsomal CLint at 10 µM,[19],59 µL/min/mg
same,"remaining at 1.5 h, 1 µM",[20],59%
same,"remaining at 1 h, 1 µM",[21],76%
same,IC50,HCT-116,10.2 µM
O=S(=O)(Nc1ccc(Nc2ccnc(N3CCCC3)n2)cc1)c1ccc2ccccc2c1,inhibition,[1],46.7%
CCN(CC)c1nccc(Nc2ccc(N(CC(=O)O)S(=O)(=O)c3c(C)cc(C)cc3C)cc2)n1,inhibition,[1],79.6%
COc1ccc(S(=O)(=O)Nc2ccc(Nc3ccnc(N4CCCC4)n3)cc2)cc1,inhibition,[1],< 20%
Cc1cc(C)c(S(=O)(=O)N(CC(=O)NO)c2ccc(Nc3ccnc(N4CCNCC4)n3)cc2)c(C)c1,IC50,Heat shock protein HSP90 [2],> 100 µM
same,ΔTm,Heat shock protein HSP90 [3],1.59 °C
same,Papp,[4],44.1 ×10⁻⁶ cm/s
same,Kd,Heat shock protein HSP90 [5],2.66 µM
same,IC50,A549,16.2 µM
same,IC50,L02,21.9 µM
same,inhibition,[1],96.2%
same,logD,[17],0.82
same,Kd,Heat shock protein HSP90 [6],5.49 µM
same,IC50,HCT-116,3.94 µM
